Series [1] concerns Staphylococcus aureus. In words: Antimicrobial activity against hospital acquired methicillin-resistant and vancomycin-intermediate Staphylococcus aureus VRS2 obtained from wound, skin and soft tissue infection of patient infected in human THP-1 cells assessed as decrease in bacterial growth after 24 hrs at pH 5.5. It is filed as functional, cell-based. To be noted: VRS2, THP-1, 24 h. Summed up: (§1)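 Human THP-1 macrophages infected with each S. aureus strain. Cloxacillin added extracellularly at about 0.01× to 100× the broth MIC measured at pH 5.5, with gentamicin 0.5 mg/liter to stop extracellular growth. Incubated 24 h. CFU counted per mg cell protein as change from the post-phagocytosis inoculum, n = 3. Emin, Emax and EC50 from a Hill fit; static concentration by graphical interpolation.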

In series [2] the test system is Staphylococcus aureus. Nature of the series: Antimicrobial activity against intracellular hospital acquired methicillin-resistant Staphylococcus aureus ATCC 33591 infected in human Calu3 cells assessed as increase in bacterial count from original inoculum at low compound concentration after 24 hrs at pH 7.4. It is filed as functional, Calu-3. A digest of the protocol:
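Primary human skin keratinocytes or Calu-3 bronchial epithelial cells, given an inoculum of 5 × 10⁷ to 1 × 10⁸ bacteria/ml and 2 h for internalization. Post-phagocytosis load 1.5 × 10⁶ to 3.0 × 10⁶ CFU per mg cell protein. Cloxacillin dose range in mg/liter for 24 h, n = 3. Hill-derived Emin, Emax and EC50; static concentration interpolated.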

In series [3] the test system is Staphylococcus aureus. Nature of the series: Antimicrobial activity against hospital acquired methicillin-resistant and vancomycin-intermediate Staphylococcus aureus NRS126 obtained from bloodstream infection of patient infected in human THP-1 cells assessed as decrease in bacterial growth after 24 hrs at pH 5.5. In kind it is functional, organism-based. The conditions noted are these: NRS126, THP-1, 24 h. Summed up:
(§2)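 Bacteria phagocytosed by unactivated human THP-1 macrophages, then incubated 24 h with extracellular antibiotic at about 0.01× to 100× the pH 5.5 broth MIC. CFU per mg cell protein counted against the original inoculum, n = 3. A Hill-equation fit (slope factor 1) gave Emin and Emax, extrapolated to infinitely low and high concentration, and EC50. Static concentration was graphically interpolated.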

Series [4] concerns Staphylococcus aureus. Nature of the series: Antimicrobial activity against intracellular hospital acquired methicillin-resistant Staphylococcus aureus ATCC 33591 activated infected in human THP-1 cells assessed as decrease in bacterial growth after 24 hrs at pH 7.4. It is filed as functional, organism-based. The conditions noted are these: ATCC 33591, THP-1, 24 h. Summed up:
(§3)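 THP-1 cells activated by 24-h culture with phorbol myristate acetate 2 mg/liter, then infected like unactivated THP-1. Cloxacillin dose range in mg/liter for 24 h. CFU per mg cell protein relative to the original inoculum, n = 3. Emin and Emax extrapolated from a Hill fit (slope 1), with EC50 as total drug; static concentration by graphical interpolation.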

In series [5] the test system is Staphylococcus aureus. Nature of the series: Antimicrobial activity against hospital acquired methicillin-resistant and vancomycin-intermediate Staphylococcus aureus NRS18 obtained from patient with wound, skin and soft tissue infection by broth microdilution method at pH 5.5. It is filed as functional.
The subject of series [6] is Staphylococcus aureus. Nature of the series: Antimicrobial activity against hospital acquired methicillin-resistant Staphylococcus aureus HMC546 by broth microdilution method at pH 7.4. In kind it is functional. Summed up:
(§4)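 Minimal inhibitory concentration by broth microdilution at pH 7.4, read in mg/liter. The MRSA genotype was confirmed by mecA PCR, and the SCCmec subgroup was assigned by multiplex PCR.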
A general note: Dilution methods test growth across graded concentrations, often in twofold steps.

For series [7], the system named is Staphylococcus aureus. In words: Antimicrobial activity against intracellular beta-lactamase negative methicillin-susceptible Staphylococcus aureus ATCC 25923 infected in human Calu3 cells assessed as decrease in bacterial growth after 24 hrs at pH 7.4. In kind it is functional, organism-based. To be noted: ATCC 25923, Calu-3, 24 h. Summed up:
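Calu-3 bronchial epithelial cells, grown in uncoated flasks, were infected with 5 × 10⁷ to 1 × 10⁸ bacteria/ml for 2 h, giving 1.5 × 10⁶ to 3.0 × 10⁶ CFU/mg protein after phagocytosis. Cells were then exposed 24 h to a range of cloxacillin concentrations (mg/liter). CFU change per mg protein was measured (n = 3). A Hill fit with slope 1 gave Emax and EC50, and the static concentration was interpolated.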

The test system of series [8] is Staphylococcus aureus. Nature of the series: Antimicrobial activity against Panton-valentine leukocidin positive community acquired methicillin-resistant Staphylococcus aureus N4090440 obtained from wound infection of patient infected in human THP-1 cells assessed as increase in bacterial count from original inoculum at low compound concentration after 24 hrs at pH 5.5. In kind it is functional. A digest of the protocol: as §2

The subject of series [9] is Staphylococcus aureus. In words: Antimicrobial activity against hospital acquired methicillin-resistant and vancomycin-intermediate Staphylococcus aureus VRS2 obtained from patient with wound, skin and soft tissue infection by broth microdilution method at pH 7.4. In kind it is functional. A digest of the protocol:
as §4

For series [10], the system named is Staphylococcus aureus. Nature of the series: Antimicrobial activity against Panton-valentine leukocidin positive community acquired methicillin-resistant Staphylococcus aureus N4042228 by broth microdilution method at pH 5.5. It is filed as functional.
In series [11] the test system is Staphylococcus aureus. Nature of the series: Antimicrobial activity against Panton-valentine leukocidin positive community acquired methicillin-resistant Staphylococcus aureus NRS192 obtained from patient with pneumonia and septic arthritis infected in human THP-1 cells assessed as decrease in bacterial growth after 24 hrs at pH 5.5. It is filed as functional, organism-based. To be noted: NRS192, THP-1, 24 h. Summed up:
as §2

Series [12] deals with Staphylococcus aureus. Nature of the series: Antimicrobial activity against beta-lactamase negative methicillin-susceptible Staphylococcus aureus ATCC 25923 infected in human THP-1 cells assessed as decrease in bacterial count from original inoculum at high compound concentration after 24 hrs at pH 7.4. In kind it is functional.
The test system of series [13] is Staphylococcus aureus. In words: Antimicrobial activity against hospital acquired methicillin-resistant Staphylococcus aureus N4120032 obtained from wound infection of patient by broth microdilution method at pH 5.5. It is filed as functional.
The subject of series [14] is Staphylococcus aureus. Nature of the series: Antimicrobial activity against Panton-valentine leukocidin positive community acquired methicillin-resistant Staphylococcus aureus NRS192 obtained from patient with pneumonia and septic arthritis by broth microdilution method at pH 7.4. In kind it is functional. A digest of the protocol:
as §4

Series [15] deals with Staphylococcus aureus. Nature of the series: Antimicrobial activity against constitutive beta-lactamase negative methicillin-resistant Staphylococcus aureus COL NRS100 infected in human THP-1 cells assessed as decrease in bacterial count from original inoculum at high compound concentration after 24 hrs at pH 5.5. It is filed as functional. Summed up: as §2
Series [16] deals with Staphylococcus aureus. In words: Antimicrobial activity against intracellular hospital acquired methicillin-resistant Staphylococcus aureus ATCC 33591 infected in activated human THP-1 cells assessed as decrease in bacterial count from original inoculum at high compound concentration after 24 hrs at pH 7.4. It is filed as functional. Summed up: as §3
Series [17] deals with Staphylococcus aureus. Nature of the series: Antimicrobial activity against hospital acquired methicillin-resistant Staphylococcus aureus N4120032 obtained from wound infection opf patient infected in human THP-1 cells assessed as decrease in bacterial count from original inoculum at high compound concentration after 24 hrs at pH 5.5. In kind it is functional. Summed up:
as §2

The subject of series [18] is Staphylococcus aureus. In words: Bacteriostatic activity against hospital acquired methicillin-resistant and vancomycin-intermediate Staphylococcus aureus NRS126 infected in human THP-1 cells assessed as decrease in bacterial growth after 24 hrs at pH 5.5. It is filed as functional. Summed up: as §1
The subject of series [19] is Staphylococcus aureus. In words: Antimicrobial activity against hospital acquired methicillin-resistant Staphylococcus aureus N4120210 obtained from urinary tract infection patient by broth microdilution method at pH 7.4. It is filed as functional. To be noted: N4120210, Urine. Summed up: as §4
For series [20], the system named is Staphylococcus aureus. Nature of the series: Antimicrobial activity against intracellular beta-lactamase negative methicillin-susceptible Staphylococcus aureus ATCC 25923 infected in activated human THP-1 cells assessed as decrease in bacterial growth after 24 hrs at pH 7.4. In kind it is functional, organism-based. To be noted: ATCC 25923, THP-1, 24 h. Summed up:
as §3

Series [21] can be described thus: Chemical stability of the compound assessed as compound remaining after 24 hrs PBS buffer by HPLC analysis at pH 5.5. It is filed as physicochemical. To be noted: read-out: Activity. Summed up: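 Drug at 50 mg/liter initial concentration incubated 24 h at 37°C in buffered medium at pH 7.4 or 5.5. Remaining drug measured by HPLC signal disappearance; mobile phase 25 mM phosphate buffer pH 6.7 with acetonitrile (75:25).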

Converted amounts (≈) assume the structure as drawn.

Consider `Cc1onc(-c2ccccc2Cl)c1C(=O)N[C@@H]1C(=O)N2[C@@H]1SC(C)(C)[C@@H]2C(=O)O` [CLOXACILLIN], for which the EC50 is 3.63 ×MIC in the series with Staphylococcus aureus [1]; 5.33 ×MIC with Staphylococcus aureus [3]; 0.32 µg/mL (≈ 0.734 µM) with Staphylococcus aureus [4]; 0.52 µg/mL (≈ 1.19 µM) in the series on Staphylococcus aureus [7]; 6.07 ×MIC in the series on Staphylococcus aureus [11]; 0.43 µg/mL (≈ 0.986 µM) in the series with Staphylococcus aureus [20]. Further, the log10cfu is 2.39 in the series on Staphylococcus aureus [2]; 2.51 in the series on Staphylococcus aureus [8]; 0.77 in the series on Staphylococcus aureus [12]; 0.78 with Staphylococcus aureus [15]; 0.7 with Staphylococcus aureus [16]; 0.74 in the series with Staphylococcus aureus [17]. In addition, the MIC in the series with Staphylococcus aureus [5] stood at 0.06 µg/mL (≈ 0.138 µM); against Staphylococcus aureus [6], 16 µg/mL (≈ 36.7 µM); against Staphylococcus aureus [9], 32 µg/mL (≈ 73.4 µM); against Staphylococcus aureus [10], 0.03 µg/mL (≈ 0.0688 µM); against Staphylococcus aureus [13], 0.06 µg/mL (≈ 0.138 µM); in the series on Staphylococcus aureus [14], 1 µg/mL (≈ 2.29 µM). In the series with Staphylococcus aureus [19], the MIC turned out to be 2 µg/mL (≈ 4.59 µM). In addition, the Activity with Staphylococcus aureus [18] came out at 20.9 ×MIC. In series [21], the remaining at 24 h was 93.3%.

One may read the MIC as the lowest concentration that inhibits growth of the organism. A high value points to weaker potency.

The values above are taken from ChEMBL document CHEMBL1649111, “Restoration of susceptibility of intracellular methicillin-resistant Staphylococcus aureus to beta-lactams: comparison of strains, cells, and antibiotics” (Antimicrob Agents Chemother, 2008).
